Legend:
Mus musculus [1] = assay: In vivo nicotinic antagonism relative to (+/-)-exo-mecamylamine measured in mice; assay type: functional
Method in brief: (§1)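 Mice; antagonist or saline sc 10 min before saline or nicotine ditartrate at its ED84 dose. Spontaneous activity counted in photocell cages, % depression vs saline. Tail-flick latency to heat measured 5 min after nicotine, 10-s cutoff, as % MPE. % antagonism per assay; AD50 with 95% confidence limits by Litchfield-Wilcoxon. Potency ratio = compound AD50 / racemic mecamylamine AD50; relative potency averages both assays.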

[2] = Partition coefficient (logP); assay type: physicochemical; conditions: octanol/water
Method in brief: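 Octanol-water partition coefficient, calculated (not measured) from structure by the Rekker fragment procedure.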

Mus musculus [3] = assay: In vivo nicotinic antagonism relative to (+/-)-exo-mecamylamine measured in mice; stimulant; assay type: functional, organism-based; method in brief: as §1

**Q.** With `CN(C)C1CC2CCC1(C)C2(C)C` (racemic) as the compound, how does the Relative potency (Mus musculus [1]) read?
**A.** The Relative potency was 10.5.

**Q.** What about the logP ([2]; read-out: logP) of the same compound?
**A.** Its logP is 3.96.

**Q.** With `CNC1C2CCC(C2)C1(C)C` (racemic) as the compound, how does the Relative potency (Mus musculus [1]) read?
**A.** Its Relative potency is 1.2.

**Q.** And the logP ([2]; read-out: logP)?
**A.** Its logP is 3.01.

**Q.** Which Relative potency (Mus musculus [1]) does the source give for `CNC1C2CCC(C2)C1C` (racemic) here?
**A.** Its Relative potency is 18.1.

**Q.** What about the logP ([2]; read-out: logP) of the same compound?
**A.** Its logP is 2.49.

**Q.** For `CNC1CC2CCC1(C)C2(C)C` (racemic), which Relative potency (Mus musculus [1]) is on record?
**A.** Its Relative potency is 8.6.

**Q.** And the logP ([2]; read-out: logP)?
**A.** Its logP is 3.53.

**Q.** With `CNC1CC2CCC1C2` (racemic) as the compound, how does the Relative potency (Mus musculus [1]) read?
**A.** Its Relative potency is greater than 40.

**Q.** And the logP ([2]; read-out: logP)?
**A.** The logP was 1.97.

**Q.** For `CN(C)C1(C)C2CCC(C2)C1(C)C` (racemic) [DIMECAMINE], which Relative potency (Mus musculus [1]) is on record?
**A.** The Relative potency was 1.5.

**Q.** What about the logP ([2]; read-out: logP) of the same compound?
**A.** Its logP is 3.96.

**Q.** With `CCNC1C2CCC(C2)C1c1ccccc1` (racemic) [FENCAMFAMIN] as the compound, how does the Relative potency (Mus musculus [3]) read?
**A.** The Relative potency was “Stimulant”.

**Q.** And the logP ([2]; read-out: logP)?
**A.** The logP was 4.15.

**Q.** What does the source list for `CNC1(C)C2CCC(C2)C1(C)C` (racemic) [MECAMYLAMINE]?
**A.** Relative potency (Mus musculus [1]): 1; logP [2]: 3.53

**Q.** With `CN[C@@H]1C2(C)CCC(C2)C1(C)C` (single isomer, unassigned; (+)) as the compound, how does the Relative potency (Mus musculus [1]) read?
**A.** Its Relative potency is 1.2.

**Q.** For `CN[C@H]1C2(C)CCC(C2)C1(C)C` (single isomer, unassigned; (+)), which Relative potency (Mus musculus [1]) is on record?
**A.** The Relative potency was 1.9.

**Q.** For `CNC1(C)C2CCC(C2)C1(C)C` (single isomer, unassigned; (+)) [MECAMYLAMINE], which Relative potency (Mus musculus [1]) is on record?
**A.** Its Relative potency is 3.

**Q.** Which Relative potency (Mus musculus [1]) does the source give for `CN[C@@H]1C2(C)CCC(C2)C1(C)C` (single isomer, unassigned; (-)) here?
**A.** The Relative potency was 1.7.

**Q.** What about the logP ([2]; read-out: logP) of the same compound?
**A.** Its logP is 3.53.

**Q.** With `CN[C@H]1C2(C)CCC(C2)C1(C)C` (single isomer, unassigned; (-)) as the compound, how does the Relative potency (Mus musculus [1]) read?
**A.** Its Relative potency is 6.2.

**Q.** What about the logP ([2]; read-out: logP) of the same compound?
**A.** Its logP is 3.53.

**Q.** Which Relative potency (Mus musculus [1]) does the source give for `CNC1(C)C2CCC(C2)C1(C)C` (single isomer, unassigned; (-)) [MECAMYLAMINE] here?
**A.** The Relative potency was 1.4.

— ChEMBL document CHEMBL1125614, “Synthesis of 2-exo- and 2-endo-mecamylamine analogues. Structure-activity relationships for nicotinic antagonism in the central nervous system” (J Med Chem, 1991)
